N-glyco inh = increase of ERlucT glycosylation luciferase signal, primary screen, N-linked glycosylation inhibitor project, D54 ERlucT cells, luminescence, set 2. D54 ERlucT glycosylation luciferase reporter, 24 h; percent of 100 nM tunicamycin response. reporter increase, % at 12.5 µM. 360,000 tested, 0.23% active. AID 588692, 2011;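 active = mean luciferase reporter signal, scaled so untreated is 0 and the glycosylation-blocking control 100, at or above a set limit in every replicate; inconclusive = mean reaches the limit but not every replicate does; inactive = mean below the limit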;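 note: luciferase carries N-glycosylation sites so blocking glycosylation raises the light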
PAX8 reporter = inhibitors of PAX8-driven TPO luciferase reporter, primary screen, RMG-I cells, single concentration. 360,000 tested, 1.2% active. SteadyGlo, 24 h. inhibition, % at 12.6 µM;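 active = mean replicate inhibition at least 60% with every replicate also reaching 60%; inconclusive = only one of the two criteria is met; inactive = mean below 60% and not all replicates reaching 60%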;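 note: luciferase light reporting Pax8 driven TPO promoter activity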
MLL AF4-AF9 inh = inhibitors of AF4 peptide binding to AF9, primary screen, biochemical, AlphaScreen, biotin-AF4 peptide, FLAG-AF9, single point. 350,000 tested, 0.47% active. inhibition, % at 10 µM. Protein AF-9 (Homo sapiens), P42568. AID 651704, 2012;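 active = every replicate reaching a set inhibition limit, whatever the replicate mean, cut at about 25% in these data; inconclusive = mean inhibition reaches that limit but some replicates miss it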
Target sequence (P42568 whole entry, looked up): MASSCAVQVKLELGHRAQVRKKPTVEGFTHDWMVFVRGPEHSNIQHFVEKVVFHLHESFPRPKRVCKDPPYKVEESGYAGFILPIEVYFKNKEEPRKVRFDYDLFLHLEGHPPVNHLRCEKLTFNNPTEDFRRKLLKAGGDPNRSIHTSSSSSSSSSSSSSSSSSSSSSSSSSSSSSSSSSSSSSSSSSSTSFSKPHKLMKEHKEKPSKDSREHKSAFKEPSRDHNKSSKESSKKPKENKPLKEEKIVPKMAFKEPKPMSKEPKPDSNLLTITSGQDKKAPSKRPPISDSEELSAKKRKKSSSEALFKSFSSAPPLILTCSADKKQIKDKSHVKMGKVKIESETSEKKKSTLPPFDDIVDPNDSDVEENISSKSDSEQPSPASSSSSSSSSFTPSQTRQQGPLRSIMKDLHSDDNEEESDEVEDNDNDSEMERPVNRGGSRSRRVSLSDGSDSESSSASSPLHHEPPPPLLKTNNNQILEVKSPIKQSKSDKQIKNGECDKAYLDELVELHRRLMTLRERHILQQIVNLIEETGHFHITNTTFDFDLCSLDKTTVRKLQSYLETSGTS
EWS-Fli inh = EWS/Fli-driven NR0B1 reporter inhibitors, primary screen, A673 cells, NR0B1 luciferase, luminescence, MLPCN library; viability-normalised; AID 651661, 2012; inhibition, % at 12.6 µM; 350,000 tested, 0.67% active;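 active = mean inhibition of at least 50% after viability correction, with every replicate also passing that limit; inconclusive = mean reaches 50% but only one of two replicates passes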;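 note: firefly luciferase signal divided by Alamar Blue viability fluorescence both relative to DMSO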
Env fusion inh = inhibitors of HIV-1 Env-driven cell-cell fusion, primary screen, HeLa-JRFL effector, CEM21 target cells, luciferase; 360,000 tested, 1.1% active; AID 651610, 2012; inhibition, % at 12.3 µM;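 active = mean replicate inhibition score of at least 50 and every replicate individually at or above 50; inconclusive = only one of the two criteria met; inactive = mean below 50 and not all replicates reaching 50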
FN deposition inh = inhibitors of fibronectin matrix deposition, primary screen, AH1F cells, Alexa488-fibronectin fluorescence, plate reader | AH1F fibroblasts, overnight | inhibition, % at 12.6 µM | 350,000 tested, 0.086% active | AID 743247, 2014;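 active = mean inhibition across replicates of 30% or more, regardless of how many single replicates reach that level; inconclusive = mean under 30% yet at least half of replicates reach 30%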
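Assay system: AH1F fibroblasts assembling fluorescent fibronectin matrix; Amount: 10000 AH1F cells per well; Buffer or medium: DMEM, 2% serum; Probe or stimulus: Alexa488-fibronectin, 24 nM final in well; Doses: single compound dose, delivered by pin transfer; Incubation: 1 h adhesion, overnight exposure; Measured by: fluorescence 485/525 nm; Read-out: fibronectin deposition inhibition.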
A number is an active result; - = inactive; ? = inconclusive; . = no result given; ! = not confirmed by another sample; [ ] = another dose, or the depositor's remark. In the library only some 2.5% were active in any assay of this set; here they are far more common.

SMILES	N-glyco inh	PAX8 reporter	MLL AF4-AF9 inh	EWS-Fli inh	Env fusion inh	FN deposition inh
COc1ccc(-[n+]2c(C)cc(/C=C3\Sc4ccccc4N3C)cc2C)cc1	-	79.8	-	-	-	-
C[C@H](CO)N1C[C@H](C)[C@H](CN(C)C)Oc2cc(-c3ccc(F)cc3)ccc2S1(=O)=O	.	.	-	-	-	-
CCN(CC)CCNC(=O)c1ccc(NC(=O)c2cn(-c3ccc(F)cc3)nc2-c2cccc(OC)c2)cc1	-	-	-	59	-	-
CCCNC(=O)N1C[C@H](O)COC[C@@H]2O[C@H](CC(=O)N3CCOCC3)CC[C@H]21	.	-	-	-	.	-
COc1ccc(NC(=O)N2CCCCN3[C@@H](CO)[C@H](c4ccc(C#Cc5ccccc5)cc4)[C@@H]3C2)cc1	.	70	-	-	.	.
NC(=O)[C@H]1CC2(CC(c3cccc(NC(=O)CC(c4ccccc4)c4ccccc4)c3)=NO2)CN1C(=O)C(c1ccccc1)c1ccccc1 (stereo not given in full)	-	68.9	-	-	-	-
COc1ccc(C(=O)N2C=Cc3ccccc3C2C#N)cc1 (stereo not given)	-	-	-	-	-	-
C[C@H]1CN([C@@H](C)CO)C(=O)c2cc(NS(=O)(=O)c3cccs3)ccc2O[C@@H]1CN(C)Cc1ccncc1	.	.	-	-	.	.
COC(=O)C1=C(C)N(Cc2ccc(C(F)(F)F)cc2)C(=NCc2ccccc2)NC1c1ccc(C(F)(F)F)cc1 (stereo not given)	.	84.4	-	-	-	-
CC(C)c1ccc(-c2nc(N3CCCC3)nc3n[nH]c(N)c23)cc1	.	.	.	.	-	.
CN(C)C(=O)C[C@@H]1C[C@H]2c3cc(NC(=O)NC4CCCCC4)ccc3O[C@H]2[C@H](CO)O1	.	-	-	-	-	-
Cc1ccc(S(=O)(=O)N(C)C[C@@H]2OCCCC[C@H](C)Oc3ccc(NS(=O)(=O)c4ccccc4)cc3C(=O)N([C@H](C)CO)C[C@@H]2C)cc1	.	64	-	-	-	-
Cc1nc(CSc2nnc(C)s2)cs1	-	85	-	-	.	-
CCNC(=O)C[C@@H]1CC[C@@H]2[C@@H](COc3ccc(NC(=O)Cc4cccs4)cc3C(=O)N2C)O1	.	-	-	-	75[16.7 µM]	-
CO[C@H]1CN(C)C(=O)c2cc(NC(=O)Nc3ccc(Cl)c(Cl)c3)ccc2OC[C@@H](C)NC[C@H]1C	.	-	.	-	-	-
CC(=O)c1cccc(NC(=O)Nc2cnn(Cc3ccc(Cl)cc3Cl)c2)c1	-	.	.	.	64	.
COc1ccc(N2CCN(C(=O)CCCC(=O)c3ccccc3)CC2)cc1	-	-	-	-	-	-
Cc1nc2ccccc2nc(C)c1=NOCc1cccc(Cl)c1	-	-	-	-	69	-
CCOC(=O)c1sc(NC(=O)Cn2nnc3sc4c(c3c2=O)CCC(C(C)(C)C)C4)nc1C (stereo not given)	-	73	-	-	.	-
COc1ccc(C(=O)C[n+]2cc(-c3ccc(OC)cc3)n3c2CCCC3)cc1	-	72!	-	-	-	-
CCC(=O)Nc1cc(-c2nn(C)c(=O)c3ccccc23)ccc1OC	-	.	.	.	-	.
c1ccc(C[n+]2cccc3c4ccccc4ccc32)cc1	-	.	.	.	.	.
CCC(=O)N1[C@@H](CO)[C@@H](c2ccccc2)C12CN(C(=O)NC1CCCC1)C2	.	-	-	-	.	.
CCNC(=S)NNC(=O)c1cc(-c2ccc(OCC)cc2)nc2ccccc12	-	.	-	71	.	.
O=C1/C(=C/c2ccccc2)CN(C(=O)CCN2CCOCC2)C/C1=C\c1ccccc1	-	-	-	65	-	-
SMILES	N-glyco inh	PAX8 reporter	MLL AF4-AF9 inh	EWS-Fli inh	Env fusion inh	FN deposition inh
Cc1ccc(NC(=O)[C@@H]2CCCN2S(=O)(=O)c2ccccc2C(F)(F)F)cc1S(=O)(=O)N1CCOCC1	-	-	.	.	57	-
COc1ccc(-c2ccc3c(c2)[C@H]2[C@H](CCN2C(=O)C2CCC2)[C@H](CO)N3C)cc1	.	-	-	-	-	-
C[C@H](CO)N1C[C@H](C)[C@@H](CN(C)Cc2ccc(-c3ccccc3)cc2)Oc2ccc(NS(=O)(=O)c3ccccc3)cc2CC1=O	.	80	-	-	-	.
CCOC(=O)OC[C@@H]1[C@@H]2NC(=O)N(C)[C@@]1(CO)Oc1ccccc12	.	-	-	-	-	.
O=C(/C=C/c1ccco1)Nc1nc(-c2ccccc2)cs1	-	98	-	-	.	-
Cc1cccc(NC(=S)N/N=C/c2cccc(O)c2)c1C	-	-	-	64.4	-	-
CCOC(=O)C1CCN(C(=O)c2ccc(Cl)c(Cl)c2)CC1	-	.	.	.	.	.
Cn1nnnc1Sc1ncnc2scc(-c3ccc(Cl)cc3)c12	-	-	-	-	-	-
Cc1noc(C)c1NC(=O)N(C)C[C@H]1Oc2ncc(C#CC3CCCCC3)cc2C(=O)N([C@@H](C)CO)C[C@H]1C	.	.	-	-	-	-
O=C(N[C@H]1CC[C@@H](CCn2cc(-c3ccccn3)nn2)O[C@@H]1CO)c1ccc(F)cc1	.	-	-	-	-	.
O=C(NCc1nnnn1-c1ccc(F)cc1)c1ccc([N+](=O)[O-])o1	-	70.3	-	-	-	-
COC(=O)C1=C(C)N(Cc2ccc(C(F)(F)F)cc2)C(=NCc2ccccc2)NC1c1cccc(C(F)(F)F)c1 (stereo not given)	.	?	-	-	-	-
C[C@@H]1CCCCO[C@H](CN(C)S(=O)(=O)c2ccc(F)cc2)[C@H](C)CN([C@@H](C)CO)C(=O)c2cc(NC(=O)CCCN(C)C)ccc2O1	.	-	-	-	-	-
Cc1cc([N+](=O)[O-])nn1CCCC(=O)Nc1sc2c(c1C(N)=O)CCC(C)C2 (stereo not given)	-	97.5	27.9	-	.	-
C[C@@H]1CN([C@@H](C)CO)C(=O)c2cc(N(C)C)ccc2O[C@@H](C)CCCCO[C@@H]1CN(C)C(=O)CCCN(C)C	.	-	.	-	-	.
CC1(C)C(C=C(Cl)Cl)C1C(=O)Nc1ccc([N+](=O)[O-])cc1 (stereo not given)	.	99	-	-	-	-
COc1ccc(-c2ccc(C(C)=O)cc2)cc1[C@H]1[C@H]2C=CC[C@@H](C)[C@@H]2C(=O)N1Cc1ccccc1	-	-	-	-	-	-
Cc1ccc(S(=O)(=O)c2ccc([N+](=O)[O-])cn2)cc1	-	111	-	61	-	-
COc1cc2c(cc1OC)C(c1c(Cl)cccc1Cl)=NCC2	-	-	-	-	60	-
Cc1ccc(-c2nc(NC(=O)c3nn(C)cc3[N+](=O)[O-])sc2C)cc1	-	.	-	58.3	.	.
CCN1/C(=C/c2ccc3cc(C)ccc3[n+]2CC)Sc2cc(C)c(C)cc21	-	88	-	73	-	-
COc1ccc2c3c(n(C)c2c1)[C@@H](CO)N(CC1CCCCC1)CC31CCN(Cc2nccs2)CC1	.	-	?	-	.	.

Screens as filed in PubChem.
